Laboratory results: ChEMBL document CHEMBL2034844, “Novel multi-functional nitrones for treatment of ischemic stroke” (2012)
Calls of active or inactive are those of the source. No cut-off for these calls is given here.

Tests used:
[1] = tested on: Radical scavenging activity; assay: Antioxidant activity assessed as DPPH radical-scavenging activity at 0.5 to 4 mM by spectrophotometry; assay type: functional
Outline: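 50 µL methanolic compound solution mixed with 150 µL methanolic DPPH; absorbance at 515 nm followed continuously until stable (50 min); clearance (%) calculated from the control absorbance and the reaction absorbance at 50 min.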

Platelet = assay: Inhibition of platelet aggregation in New Zealand rabbit platelet rich plasma assessed as maximum platelet aggregation at 2 mM after 8 mins by platelet aggregometry (reference value: 57.3 +/- 8.3%); assay type: functional, Oryctolagus cuniculus; design: scale not given: the % may be the effect or the level left
Neuron [2] = assay: Neuroprotective activity against t-BHP-induced rat cerebellar granule neuronal damage at 1000 uM preincubated for 30 mins prior t-BHP challenge measured after 4 hrs by MTT assay (reference value: 49.4%); assay type: functional
[3] = Antioxidant activity assessed as peroxynitrite radical-scavenging activity at 1 to 1000 uM by SIN-1 based chemiluminescence assay; assay type: functional
Outline: (§1)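 Peroxynitrite generated from SIN-1 dissolved in 0.1 M PBS. The mix held PBS, luminol, compound or PBS control, and SIN-1 added last to start the reaction; read-out was chemiluminescence.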

[4] = Antioxidant activity assessed as hydroxyl radical-scavenging activity at 1000 uM by monitoring p-NDA bleaching using spectrophotometry; assay type: functional
Outline: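 Fenton-generated hydroxyl radical from FeSO4 (final 4.0 mM) and freshly prepared H2O2 (7.3 mM). p-NDA was prepared at 1.6 mM in 50 mM NaCl. Compounds were dissolved in double-distilled water at final 125–1000 µM. p-NDA bleaching was followed as absorbance loss at 440 nm over 100 s; clearance (%) was calculated from absorbance at 0 and 100 s.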

[5] = Antioxidant activity assessed as superoxide anion-scavenging activity at 125 to 1000 uM by spectrophotometry; assay type: functional
Outline: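 Glass-cuvette mix of Tris–HCl buffer (pH 8.2), pyrogallic acid solution (0.16 mmol/L) and test sample at final 125, 250, 500 and 1000 µM; pyrogallol-autoxidation superoxide assay.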

Neuron [6] = assay: Neuroprotective activity against t-BHP-induced rat cerebellar granule neuronal damage at 100 uM preincubated for 30 mins prior t-BHP challenge measured after 4 hrs by MTT assay (reference value: 49.4%); assay type: functional, cell-based
[7] = Antioxidant activity assessed as peroxynitrite radical-scavenging activity at 1000 uM by SIN-1 based chemiluminescence assay; assay type: functional; outline: as §1
[8] = Antioxidant activity assessed as peroxynitrite radical-scavenging activity at 1 uM by SIN-1 based chemiluminescence assay; assay type: functional; outline: as §1
Rattus norvegicus = assay: Neuroprotective activity in Sprague-Dawley rat tMCAO model assessed as reduction in total brain infarct volume at 110 mg/kg, ip after 24 hrs by TTC staining relative to control; assay type: functional; design: scale not given: the % may be the effect or the level left; conditions: route intraperitoneal
Outline: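 Adult male Sprague–Dawley rats (260–310 g), chloral hydrate anaesthesia; nylon suture occluding right MCA for 2 h, then reperfusion. Only rats with neurological score 2 or 3 used; body temperature held at 37 °C. Dosed ip 2 h after MCAO; saline vehicle controls. Killed after 22 h reperfusion; six 2-mm coronal slices stained with 0.5% TTC, 37 °C, 30 min; infarct volume by image analysis; n = 13/group.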

Structure (SMILES): Cc1nc(C)c(CN(Cc2nc(C)c(C)nc2C)C(C)(C)C)nc1C
- Activity [1]: Active
- Activity (Platelet): 44.3%
- Activity (Neuron [2]): 75.5%
- Activity [3]: inactive
- Activity [4]: 100%
- Activity [5]: inactive
- Activity (Neuron [6]): Active

Structure (SMILES): CC(C)(C)/[N+]([O-])=C/c1cnc2ccccc2n1
- Activity [1]: Active
- Activity (Neuron [2]): 53.9%
- Activity [3]: inactive
- Activity (Neuron [6]): inactive

Structure (SMILES): Cc1nc(C)c(C)nc1C [LIGUSTRAZINE]
- Activity [1]: Active
- Activity (Platelet): 42.9%
- Activity (Neuron [2]): 58.4%
- Activity [3]: inactive
- Activity [5]: inactive

Structure (SMILES): CC(=O)Oc1ccccc1C(=O)O [ASPIRIN]
- Activity (Platelet): 26.6%

Structure (SMILES): CCc1nccnc1/C=[N+](\[O-])C(C)(C)C
- Activity (Platelet): 33.8%
- Activity (Neuron [2]): Active
- Activity (Neuron [2]; record 2): 64.6%
- Activity [3]: Active
- Activity [5]: Active
- Activity (Neuron [6]): Active

Structure (SMILES): Cc1nc(/C=[N+](\[O-])C(C)(C)C)c(C)nc1/C=[N+](\[O-])C(C)(C)C
- Activity [1]: Active
- Activity (Platelet): 37.7%
- Activity (Neuron [2]): 80.6%
- Activity [7]: 99.4%
- Activity [8]: 31.9%
- Activity (Rattus norvegicus): 65%
- Activity [5]: Active
- Activity (Neuron [6]): Active

Structure (SMILES): CCCc1nccnc1/C=[N+](\[O-])C(C)(C)C
- Activity [1]: Active
- Activity (Platelet): 48%
- Activity (Neuron [2]): Active
- Activity (Neuron [2]; record 2): 66%
- Activity [3]: Active
- Activity [5]: Active
- Activity (Neuron [6]): Active

Structure (SMILES): CC(C)(C)/[N+]([O-])=C/c1cccc2nccnc12
- Activity [1]: Active
- Activity (Neuron [2]): 54.8%
- Activity [3]: inactive
- Activity (Neuron [6]): inactive

Structure (SMILES): CC(C)(C)/[N+]([O-])=C\c1ccccc1
- Activity [1]: Active
- Activity [3]: Active
- Activity [5]: inactive
